Assay results taken from ChEMBL document CHEMBL1153312, “Discovery of substituted 2,4,4-triarylimidazoline derivatives as potent and selective neuropeptide Y Y5 receptor antagonists” (Bioorg Med Chem Lett, 2009).
pIC50: −log10 of the molar value.

Key:
[1] = target: T1, Neuropeptide Y receptor type 5 (Homo sapiens, UniProt Q15761); assay: Displacement of [125I]PYY from human recombinant neuropeptide Y5 receptor expressed in thymidine kinase-deficient mouse LM cells; type: cell-based
T1 sequence (Q15761 whole entry): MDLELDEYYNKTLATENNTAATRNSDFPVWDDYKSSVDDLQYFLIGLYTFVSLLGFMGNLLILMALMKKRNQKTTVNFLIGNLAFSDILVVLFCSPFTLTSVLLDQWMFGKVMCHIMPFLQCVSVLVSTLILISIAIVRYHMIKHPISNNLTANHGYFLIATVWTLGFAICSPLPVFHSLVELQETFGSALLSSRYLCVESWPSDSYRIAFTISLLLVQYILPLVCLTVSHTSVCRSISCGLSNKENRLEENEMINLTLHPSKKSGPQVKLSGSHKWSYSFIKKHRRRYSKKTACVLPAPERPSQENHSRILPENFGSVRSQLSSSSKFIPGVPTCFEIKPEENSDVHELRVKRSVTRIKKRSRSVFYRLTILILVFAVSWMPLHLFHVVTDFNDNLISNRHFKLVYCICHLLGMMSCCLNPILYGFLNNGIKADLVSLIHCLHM
Method in brief: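 [125I]PYY displacement in membranes of LMtk- cells expressing recombinant human Y5 receptor; IC50 determined.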

[2] = Drug level in Sprague-Dawley rat cerebrospinal fluid at 10 mg/kg, po after 2 hrs; type: ADME, organism-based; set-up: dose 10 mg/kg, route oral; conditions: read-out: Drug uptake
Method in brief: (§1)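 Rats dosed orally at 10 mg/kg; plasma, brain (nmol/g) and CSF levels measured 2 h post-dose. Brain-to-plasma and CSF-to-brain ratios were calculated from these levels.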

Brain = assay: Drug level in Sprague-Dawley rat brain at 10 mg/kg, po after 2 hrs; type: ADME, organism-based; set-up: dose 10 mg/kg, route oral; conditions: in vivo; method in brief: as §1
[3] = Ratio of drug level in brain to plasma of Sprague-Dawley rat at 10 mg/kg, po after 2 hrs; type: ADME, organism-based; set-up: dose 10 mg/kg, route oral; conditions: read-out: BPR; method in brief: as §1
[4] = Plasma concentration in Sprague-Dawley rat at 10 mg/kg, po after 2 hrs; type: ADME, organism-based; set-up: dose 10 mg/kg, route oral; method in brief: as §1
[5] = Ratio of drug level in cerebrospinal fluid to brain of Sprague-Dawley rat at 10 mg/kg, po after 2 hrs; type: ADME, organism-based, CSF/Brain; set-up: dose 10 mg/kg, route oral; conditions: in vivo; method in brief: as §1
Rattus norvegicus [6] = assay: Inhibition of D-Trp34NPY-induced food intake in Sprague-Dawley rat at 3 mg/kg, po administered 2 hrs before D-Trp34NPY challenge measured for 2 hrs; type: functional; set-up: scale not given: the % may be the effect or the level left
Method in brief: (§2)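 Oral dosing 2 h before third-ventricle injection of D-Trp34NPY, with artificial CSF as vehicle control. Cumulative food intake was recorded over the following 2 h. Data are mean ± SEM, n = 7–8, with P < 0.05 versus the agonist-only group.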

[7] = target: T1, Neuropeptide Y receptor type 5; assay: Antagonist activity at human recombinant neuropeptide Y5 receptor expressed in thymidine kinase-deficient mouse LM cells assessed as inhibition of neuropeptide-induced increase in intracellular calcium level; type: functional, cell-based
Rattus norvegicus [8] = assay: Inhibition of D-Trp34NPY-induced food intake in Sprague-Dawley rat at 30 mg/kg, po administered 2 hrs before D-Trp34NPY challenge measured for 2 hrs; type: functional; set-up: scale not given: the % may be the effect or the level left; method in brief: as §2
[9] = target: Neuropeptide Y receptor type 4 (Homo sapiens) (UniProt P50391); assay: Binding affinity to human neuropeptide Y4 receptor
Neuropeptide Y receptor type 4 (Homo sapiens), sequence (P50391 whole entry): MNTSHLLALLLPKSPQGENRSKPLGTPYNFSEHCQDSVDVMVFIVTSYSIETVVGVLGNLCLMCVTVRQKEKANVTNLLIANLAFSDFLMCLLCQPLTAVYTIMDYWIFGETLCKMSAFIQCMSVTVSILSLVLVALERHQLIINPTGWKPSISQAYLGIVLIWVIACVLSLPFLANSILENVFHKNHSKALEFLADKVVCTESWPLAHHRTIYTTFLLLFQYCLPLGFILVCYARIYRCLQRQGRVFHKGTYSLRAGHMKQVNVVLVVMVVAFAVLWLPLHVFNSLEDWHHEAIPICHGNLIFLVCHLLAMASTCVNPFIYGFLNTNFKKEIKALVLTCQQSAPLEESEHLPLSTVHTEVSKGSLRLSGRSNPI

[10] = target: T2, Neuropeptide Y receptor type 1 (Homo sapiens) (UniProt P25929); assay: Binding affinity to human neuropeptide Y1 receptor
T2 sequence (whole entry): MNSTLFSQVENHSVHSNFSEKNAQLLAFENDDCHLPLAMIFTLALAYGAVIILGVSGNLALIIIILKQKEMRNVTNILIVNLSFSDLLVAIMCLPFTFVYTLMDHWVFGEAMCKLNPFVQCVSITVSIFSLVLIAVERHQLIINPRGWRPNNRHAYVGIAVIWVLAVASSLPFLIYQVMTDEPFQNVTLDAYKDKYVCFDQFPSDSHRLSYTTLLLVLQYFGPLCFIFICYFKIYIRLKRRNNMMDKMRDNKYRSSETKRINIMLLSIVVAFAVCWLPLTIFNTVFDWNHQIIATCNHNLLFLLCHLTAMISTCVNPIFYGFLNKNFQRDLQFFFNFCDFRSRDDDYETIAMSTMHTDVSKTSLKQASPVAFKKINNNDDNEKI

Rattus norvegicus [11] = assay: Inhibition of D-Trp34NPY-induced food intake in Sprague-Dawley rat at 10 mg/kg, po administered 2 hrs before D-Trp34NPY challenge measured for 2 hrs; type: functional; set-up: scale not given: the % may be the effect or the level left; method in brief: as §2
[12] = target: T3, Neuropeptide Y receptor type 2 (Homo sapiens) (UniProt P49146); assay: Binding affinity to human neuropeptide Y2 receptor
T3 sequence (whole entry): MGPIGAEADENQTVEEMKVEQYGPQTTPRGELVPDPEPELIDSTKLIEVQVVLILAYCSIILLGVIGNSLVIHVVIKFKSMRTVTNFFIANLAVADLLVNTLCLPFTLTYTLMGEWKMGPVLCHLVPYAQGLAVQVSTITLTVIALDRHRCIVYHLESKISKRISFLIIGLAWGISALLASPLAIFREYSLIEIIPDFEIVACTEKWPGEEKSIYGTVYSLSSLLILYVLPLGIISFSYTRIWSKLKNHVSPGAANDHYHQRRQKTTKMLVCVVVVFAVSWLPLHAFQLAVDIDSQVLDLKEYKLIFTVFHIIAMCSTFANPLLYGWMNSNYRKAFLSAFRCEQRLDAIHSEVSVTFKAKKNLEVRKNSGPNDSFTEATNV

Structure (SMILES)	pIC50 [1]	other results
Fc1ccc(C2(c3ccc(F)cc3)CNC(c3cccc(Cl)c3)=N2)cc1	8.27	
CC(=O)c1cccc(C2=NC(c3ccc(F)cc3)(c3ccc(F)cc3)CN2)c1	7.36	
Cc1cccc(C2=NC(c3ccc(F)cc3)(c3ccc(F)cc3)CN2)c1	7.52	
N#Cc1ccnc(C2=NC(c3ccc(F)cc3)(c3ccc(F)cc3)CN2)c1	8.70	concentration at 2 h [2]: 25 nM; Drug uptake (Brain): 6.4 nmol/g; Kp at 2 h [3]: 4.9; concentration at 2 h [4]: 1300 nM; Ratio [5]: 0.004
N#Cc1cccc(C2=NC(c3ccc(F)cc3)(c3ccc(F)cc3)CN2)c1	8.57	concentration at 2 h [2]: 27 nM; Drug uptake (Brain): 8.1 nmol/g; Kp at 2 h [3]: 5.8; concentration at 2 h [4]: 1400 nM; Ratio [5]: 0.003
Fc1ccc(C2(c3ccc(F)cc3)CNC(c3cccc(Br)c3)=N2)cc1	8.32	
COc1cccc(C2=NC(c3ccc(F)cc3)(c3ccc(F)cc3)CN2)c1	7.29	
Fc1ccc(C2(c3ccc(F)cc3)CNC(c3ccc(Cl)cc3)=N2)cc1	6.89	
CS(=O)(=O)c1cccc(C2=NC(c3ccc(F)cc3)(c3ccc(F)cc3)CN2)c1	8.04	
Fc1ccc(C2(c3ccc(F)cc3)CNC(c3ccccc3)=N2)cc1	7.49	
Fc1ccc(C2(c3ccc(F)cc3)CNC(c3ncccn3)=N2)cc1	6.46	
Fc1ccc(C2(c3ccc(F)cc3)CNC(c3ccccn3)=N2)cc1	6.80	
CN(C)c1cccc(C2=NC(c3ccc(F)cc3)(c3ccc(F)cc3)CN2)c1	< 6.00	
O=Cc1cccc(C2=NC(c3ccc(F)cc3)(c3ccc(F)cc3)CN2)c1	8.06	
N#Cc1cccc(C2=NC(c3ccc(F)cc3)(c3ccc(F)cc3)CN2)n1	7.41	
Fc1ccc(C2(c3ccc(F)cc3)CNC(c3cccnc3)=N2)cc1	8.14	
Fc1ccc(C2(c3ccc(F)cc3)CNC(c3cccc(C(F)(F)F)c3)=N2)cc1	8.21	

Structure (SMILES)	pIC50 [1]	other results
COC(=O)c1cccc(C2=NC(c3ccc(F)cc3)(c3ccc(F)cc3)CN2)c1	6.57	
Fc1ccc(C2(c3ccc(F)cc3)CNC(c3cccc(F)c3)=N2)cc1	8.00	
c1ccc(C2=NC(c3ccccc3)(c3ccccc3)CN2)cc1	7.27	
O=c1cccc(C2=NC(c3ccc(F)cc3)(c3ccc(F)cc3)CN2)[nH]1	8.09	
OCc1cccc(C2=NC(c3ccc(F)cc3)(c3ccc(F)cc3)CN2)c1	7.23	
Fc1ccc(C2(c3ccc(F)cc3)CNC(c3ccncc3)=N2)cc1	6.80	
Fc1ccc(C2(c3ccc(F)cc3)CNC(c3cccs3)=N2)cc1	7.27	
O=[N+]([O-])c1cccc(C2=NC(c3ccc(F)cc3)(c3ccc(F)cc3)CN2)c1	8.37	
N#Cc1cncc(C2=NC(c3ccc(F)cc3)(c3ccc(F)cc3)CN2)c1	7.77	
Nc1cccc(C2=NC(c3ccc(F)cc3)(c3ccc(F)cc3)CN2)c1	6.52	
N#Cc1cc(C2=NC(c3ccc(F)cc3)(c3ccc(F)cc3)CN2)ccn1	8.32	
Fc1ccc(C2(c3ccc(F)cc3)CNC(c3ccccc3Cl)=N2)cc1	6.20	
Fc1ccc(C2(c3ccc(F)cc3)CNC(c3cccnn3)=N2)cc1	6.25	
Fc1ccc(C2(c3ccc(F)cc3)CNC(c3ccsc3)=N2)cc1	7.03	
Fc1ccc(C2(c3ccc(F)cc3)CNC(c3cncnc3)=N2)cc1	7.33	
Fc1ccc(C2(c3ccc(F)cc3)CNC(c3cnccn3)=N2)cc1	8.37	concentration at 2 h [2]: 64 nM; Activity (Rattus norvegicus [6]): 20%; Drug uptake (Brain): 5.9 nmol/g; Kp at 2 h [3]: 4.9; pIC50 [7]: 8.62; Activity (Rattus norvegicus [8]): 60%; concentration at 2 h [4]: 1200 nM; Activity [9]: > 10 µM; Activity [10]: > 10 µM; Activity (Rattus norvegicus [11]): 42%; Activity [12]: > 10 µM; Ratio [5]: 0.01
Fc1ccc(C2(c3ccc(F)cc3)CNC(c3ccc(C(F)(F)F)cc3)=N2)cc1	6.80	
